Assays:
NCI 60 cell line panel = settings: read-out: average GI50; average value in the NCI 60 cell line panel; cited from earlier work
[1] = Stability of BI-94 in monkey plasma; assay type: in vitro ADME; settings: immediately after spiking (data not shown)
[2] = target: human serum albumin (HSA)-T3 peptide (Homo sapiens, UniProt P02768); experiment: HSA-T3 peptide adduct formation in solution; assay type: in vitro ADME; settings: deionized water, 30 min; MS/MS mass shifts +164 (A1) and +273 (A2)
[3] = Stability of BI-94 in solution; assay type: physicochemical; settings: for stability in solution: 10 μg/mL, up to 60 min
Balb/c mice = experiment: GSH and NAC adduct formation in vivo after intravenous dose to mice
[4] = NAC adduct formation in solution; assay type: in vitro ADME; settings: deionized water, 30 min, direct MS; adducts of fragments of NAC and BI-94
In short: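 For structural identification, test compound (final 10 μg/mL) incubated 30 min in water with GSH or NAC, then analysed by direct LC-MS/MS and MS/MS. NAC adducts were screened by EMS-IDA-EPI (positive and negative ESI) only. GSH adducts were also screened by negative-mode precursor ion scans (m/z 254, 272) and by isotopic filtering with 1:1 GSH:[13C2,15N]-GSH.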

[5] = GSH and NAC adduct formation in spiked mouse plasma; assay type: in vitro ADME
In short: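 Freshly collected blank mouse blood/plasma and frozen plasma spiked at 10 μg/mL and held 5 and 20 min at room temperature. One frozen-plasma set was fortified with 9.8 μM GSH before spiking. Samples extracted with four volumes MeOH and spun at 16 000 × g for 10 min. Supernatant was mixed 1:1 with 20% methanol in 7.5 mM ammonium formate (pH 2.5). GSH/NAC adducts quantified by negative-mode LC-MS/MS MRM.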

[6] = Stability of BI-94 in human plasma; assay type: in vitro ADME; settings: immediately after spiking (data not shown)
[7] = Stability / recovery of BI-94 in mouse plasma; assay type: in vitro ADME
In short: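 Mouse plasma (stored −80°C) spiked at 10 μg/mL, room temperature: undiluted, or diluted with one or nine volumes of water or 7.5 mM ammonium formate (pH 2.5). At 1, 20 and 60 min, extracted with four volumes MeOH and spun 16 000 × g for 10 min. Supernatant mixed 1:1 with 20% methanol in formate buffer. Post-extracted plasma was spiked after MeOH extraction. Analysed by LC-MS/MS, m/z 319.1→179.8; % recovery.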

[8] = Stability of BI-94 in rat plasma; assay type: in vitro ADME; settings: immediately after spiking (data not shown)
[9] = GSH adduct formation in solution; assay type: in vitro ADME
[10] = water, after 60 min of incubation

Sequence of human serum albumin (HSA)-T3 peptide (P02768 45-65 limits assumed): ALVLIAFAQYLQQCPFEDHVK

For O=[N+]([O-])c1ccc(S(=O)(=O)Cc2ccccc2)c2nonc12 [BI-94, 4-(benzylsulfonyl)-7-(hydroxy(oxido)amino)-2,1,3-benzoxadiazole], the GI50 (NCI 60 cell line panel) is listed as 22.9 µM, the recovery from plasma [1] is listed as < 1% and the “adduct formation with HSA-T3 peptide, site” value [2] is listed as “forms adducts with albumin at the Cys34 position”. The “stability in the autosampler” value ([3]; 48 h in 50 % methanol in H2O reconstitution solution (data not shown)) was “stable”, the stability in solution ([3]; NaOH or various buffers at pHs 7–9, room temperature) was “not stable” and the stability in solution ([3]; water and various buffers at pHs 2.5–5, room temperature) was “stable”. The “time within which all three mice died after BI-94 administration” value (Balb/c mice; 10 mg/kg intravenous dose, male Balb/c mice (n = 3)) was ≤ 2 h, the “BI-94 adducts with GSH (A1 and A2) and NAC (A1 and A2) in plasma in vivo” value (Balb/c mice; plasma 5 and 60 min after 10 mg/kg intravenous dose to mice) was “detected” and the NAC adducts detected [4] was “three NAC adducts”. For the same compound, the “GSH adducts (A1 and A2) and NAC adduct (A1) in spiked plasma” value ([5]; blank plasma freshly collected from mice, 10 μg/mL) was “detected”, the “GSH and NAC adducts in spiked plasma” value ([5]; frozen blank mouse plasma) was “none of the adducts” and the recovery from plasma [6] was < 1%. For the same compound, the “recovery from post-extracted plasma” value ([7]; blank plasma pre-treated with MeOH and formate buffer, after 60-min incubation) was 100%, the “recovery from mouse plasma” value ([7]; immediately after spiking, plasma diluted with one or nine volumes of H2O) was “below detection limit” and the “recovery from mouse plasma” value ([7]; immediately after spiking, undiluted mouse plasma, 10 μg/mL) was “below detection limit”. The “recovery from mouse plasma” value ([7]; nine volume dilution with 7.5 mM NH4-formate buffer (pH 2.5)) was “completely recovered”, the “recovery from mouse plasma” value ([7]; one volume dilution with 7.5 mM NH4-formate buffer (pH 2.5), 60 min of incubation) was 10% and the “recovery from mouse plasma” value ([7]; one volume dilution with 7.5 mM NH4-formate buffer (pH 2.5), immediate) was 62%. For the same compound, the “recovery from post-extracted plasma” value ([7]; plasma pretreated with MeOH, after 60-min incubation) was 20%, the “recovery from post-extracted plasma” value ([7]; plasma pretreated with MeOH, immediately after spiking) was 100% and the recovery from plasma [8] was < 1%. For the same compound, the “BI-94 depleted on incubation with GSH” value ([9]; NH4-formate buffer of pH 2.5, over 1 h) was 14%, the “decrease in BI-94 peak area on incubation with GSH” value ([9]; PBS, within 5 min of incubation) was 94.5% and the GSH adducts detected ([9]; deionized water, 30 min, direct MS, adducts with a fragment of BI-94) was “two adducts”. The “decrease in BI-94 peak area on incubation with GSH” value [9, 10] was 64% and the “increase in peak area of A1 and A2 GSH adducts” value [9, 10] was 6 fold.
